Data: ChEMBL document CHEMBL2401716, “Design and stereoselective synthesis of novel isosteviol-fused pyrazolines and pyrazoles as potential anticancer agents” (Eur J Med Chem, 2013)

Experiments:
Assay type in all cases: functional, cell-based
[1] = tested on: A549; experiment: Antiproliferative activity against human A549 cells after 48 hrs by MTT assay; settings: A549, 48 h
Outline: (§1)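 Cells seeded in 96-well plates and exposed to compounds for 48 h at 37 °C, 5% CO2. MTT (0.5 mg/mL) then added for 4 h. Supernatant removed, formazan dissolved in DMSO, and OD read at 570 nm. Cisplatin served as positive control.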

[2] = tested on: HeLa; experiment: Antiproliferative activity against human HeLa cells after 48 hrs by MTT assay; outline: as §1
[3] = tested on: SGC-7901; experiment: Antiproliferative activity against human SGC7901 cells after 48 hrs by MTT assay; settings: SGC-7901, 48 h; outline: as §1
[4] = tested on: Raji; experiment: Antiproliferative activity against human Raji cells after 48 hrs by MTT assay
Outline: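 Human B-lymphoma Raji line kept in RPMI-1640 with 10% FBS and 100 U/mL penicillin at 37 °C, 5% CO2, humidified. Cells were plated in 96 wells and treated with compounds for 48 h. MTT (0.5 mg/mL) was added for 4 h, then formazan was taken up in DMSO after supernatant removal and read at 570 nm. Cisplatin served as positive control.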

Row | Compound | IC50 [1] [µM] | IC50 [2] [µM] | IC50 [3] [µM] | IC50 [4] [µM]
1 | CCOC(=O)[C@]1(C)CCC[C@@]2(C)[C@@H]3CC[C@@]4(C)C[C@]3(CC[C@@H]21)[C@@H]1CN(c2cc(Cl)ccc2Cl)N=C14 | > 50 | > 50 | > 50 | 25.6
2 | CCOC(=O)[C@]1(C)CCC[C@@]2(C)[C@@H]3CC[C@@]4(C)C[C@]3(CC[C@@H]21)[C@@H]1CN(c2ccc(OC)cc2)N=C14 | 17.8 | 31.2 | 34 | 12.2
3 | CCOC(=O)[C@]1(C)CCC[C@@]2(C)[C@@H]3CC[C@@]4(C)C[C@]3(CC[C@@H]21)c1cnn(-c2ccc(C)cc2C)c14 | 16.5 | 43.3 | 18.7 | 6.55
4 | CCOC(=O)[C@]1(C)CCC[C@@]2(C)[C@@H]3CC[C@@]4(C)C[C@]3(CC[C@@H]21)[C@@H]1CN(c2cc(F)ccc2F)N=C14 | 20.2 | > 50 | > 50 | 27.4
5 | CCOC(=O)[C@]1(C)CCC[C@@]2(C)[C@@H]3CC[C@@]4(C)C[C@]3(CC[C@@H]21)c1cnn(-c2cccc(C)c2)c14 | 12.4 | > 50 | 13.6 | 4.84
6 | CCOC(=O)[C@]1(C)CCC[C@@]2(C)[C@@H]3CC[C@@]4(C)C[C@]3(CC[C@@H]21)c1cnn(-c2cccc(Cl)c2Cl)c14 | > 50 | > 50 | > 50 | 5.13
7 | CCOC(=O)[C@]1(C)CCC[C@@]2(C)[C@@H]3CC[C@@]4(C)C[C@]3(CC[C@@H]21)[C@@H]1CN(c2cccc(Cl)c2)N=C14 | > 50 | > 50 | > 50 | 4.57
8 | CCOC(=O)[C@]1(C)CCC[C@@]2(C)[C@@H]3CC[C@@]4(C)C[C@]3(CC[C@@H]21)c1cnn(-c2ccccc2)c14 | 25.4 | 42.5 | 17.6 | 11.4
9 | C[C@@]12CC[C@@H]3[C@@](CC[C@H]4[C@@]3(C)CCC[C@@]4(C)C(=O)O)(CC1=O)C2 [ISOSTEVIOL] | > 50 | > 50 | > 50 | > 50
10 | CCOC(=O)[C@]1(C)CCC[C@@]2(C)[C@@H]3CC[C@@]4(C)C[C@]3(CC[C@@H]21)[C@@H]1CN(c2ccc(C)cc2C)N=C14 | > 50 | > 50 | 28.5 | 11.2
11 | CCOC(=O)[C@]1(C)CCC[C@@]2(C)[C@@H]3CC[C@@]4(C)C[C@]3(CC[C@@H]21)[C@@H]1CN(c2c(C)cccc2C)N=C14 | 17.6 | 28.8 | 16.6 | 5.63
12 | CCOC(=O)[C@]1(C)CCC[C@@]2(C)[C@@H]3CC[C@@]4(C)C[C@]3(CC[C@@H]21)[C@@H]1CN(c2cccc(C)c2C)N=C14 | > 50 | > 50 | 31.9 | 8.82
13 | CCOC(=O)[C@]1(C)CCC[C@@]2(C)[C@@H]3CC[C@@]4(C)C[C@]3(CC[C@@H]21)[C@@H]1CN(c2ccc(F)cc2F)N=C14 | > 50 | > 50 | > 50 | 13.5
14 | CCOC(=O)[C@]1(C)CCC[C@@]2(C)[C@@H]3CC[C@@]4(C)C[C@]3(CC[C@@H]21)c1cnn(-c2ccc([N+](=O)[O-])cc2)c14 | > 50 | > 50 | > 50 | 10.2
15 | CCOC(=O)[C@]1(C)CCC[C@@]2(C)[C@@H]3CC[C@@]4(C)C[C@]3(CC[C@@H]21)c1cnn(-c2ccc(C)c(C)c2)c14 | 15.8 | 38.2 | 38.1 | 6.5
16 | CCOC(=O)[C@]1(C)CCC[C@@]2(C)[C@@H]3CC[C@@]4(C)C[C@]3(CC[C@@H]21)c1cnn(-c2ccccc2F)c14 | 27 | > 50 | 35.6 | 4.15
17 | CCOC(=O)[C@]1(C)CCC[C@@]2(C)[C@@H]3CC[C@@]4(C)C[C@]3(CC[C@@H]21)c1cnn(-c2cc(C)cc(C)c2)c14 | > 50 | > 50 | > 50 | 12.5
18 | CCOC(=O)[C@]1(C)CCC[C@@]2(C)[C@@H]3CC[C@@]4(C)C[C@]3(CC[C@@H]21)c1cnn(-c2ccc(F)cc2F)c14 | 20.1 | > 50 | 28.4 | 9.96
19 | CCOC(=O)[C@]1(C)CCC[C@@]2(C)[C@@H]3CC[C@@]4(C)C[C@]3(CC[C@@H]21)[C@@H]1CN(c2cccc([N+](=O)[O-])c2)N=C14 | > 50 | > 50 | > 50 | > 50
20 | CCOC(=O)[C@]1(C)CCC[C@@]2(C)[C@@H]3CC[C@@]4(C)C[C@]3(CC[C@@H]21)c1cnn(-c2ccccc2Cl)c14 | 21.5 | 34.6 | 25.4 | 10.1
21 | CCOC(=O)[C@]1(C)CCC[C@@]2(C)[C@@H]3CC[C@@]4(C)C[C@]3(CC[C@@H]21)c1cnn(-c2cc(Cl)cc(Cl)c2)c14 | > 50 | > 50 | > 50 | 15.8
22 | CCOC(=O)[C@]1(C)CCC[C@@]2(C)[C@@H]3CC[C@@]4(C)C[C@]3(CC[C@@H]21)[C@@H]1CN(c2ccc(C)c(C)c2)N=C14 | > 50 | > 50 | 32.5 | 8.36
